Compound activity from PubChem BioAssay.
dFosB activator: activators of delta FosB homodimer, primary screen, biochemical, fluorescence polarization, TAMRA-CDK5 oligo, single point. activation, % at 25 µM. 340,000 tested, 0.99% active. Protein FosB (Mus musculus), P13346. purified delta FosB; percent of positive-control signal above neutral wells;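 active means mean activation above about 17%, with every replicate also reaching it, limit read from the data, passing the limit was not always enough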
Target sequence (P13346 whole entry, looked up): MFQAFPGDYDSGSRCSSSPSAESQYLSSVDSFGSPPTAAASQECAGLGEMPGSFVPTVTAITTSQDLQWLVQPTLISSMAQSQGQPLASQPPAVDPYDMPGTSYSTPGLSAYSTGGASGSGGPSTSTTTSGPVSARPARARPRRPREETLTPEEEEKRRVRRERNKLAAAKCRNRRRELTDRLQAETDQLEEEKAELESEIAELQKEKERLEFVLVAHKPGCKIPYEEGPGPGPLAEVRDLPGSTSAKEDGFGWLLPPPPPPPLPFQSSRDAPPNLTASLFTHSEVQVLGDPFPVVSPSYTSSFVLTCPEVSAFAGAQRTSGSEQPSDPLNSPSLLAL
CAL PDZ FP-1: CAL PDZ peptide-binding inhibitors, primary screen, biochemical, fluorescence polarization, Cer-tagged CAL PDZ, HTS; Golgi-associated PDZ and coiled-coil motif-containing protein (Homo sapiens), Q9HD26; purified CAL PDZ, TMR-peptide fluorescence polarization, 1 h; inhibition, % at 20 µM; 330,000 tested, 0.02% active;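 active means highest replicate inhibition of at least 40%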;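 further: plate controls were DMSO neutral control wells for no effect and unlabeled competitor peptide control wells for full effect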
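material = purified tagged CAL PDZ domain construct (CerCALP) | compound dosing = 20 µM, one dose | times = 1 h at RT | measured by = fluorescence polarization from S- and P-plane intensities, G-factor corrected | read-out = inhibition from polarization loss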
NTR1 ag: agonists of human NTR1, primary screen, imaging, U2OS cells, beta-arrestin-GFP, high content | 330,000 tested, 0.17% active | Neurotensin receptor type 1 (Homo sapiens), P30989 | AID 493036, 2011 | activation, % at 20 µM | NTR1-U2OS beta-arrestin-GFP spot imaging, agonist mode;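 active means activation at or above 40% of the spot to cytoplasm intensity ratio, with at least 20 cells analyzed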;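 further: 0% = DMSO without peptide and 100% = 100 nM NTR1 peptide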
PKA-R1A act: activators of PKA-R1A holoenzyme, primary screen, biochemical, fluorescence polarization, Cy5-IP20, bovine R1A, mouse PKAc; cAMP-dependent protein kinase type I-alpha regulatory subunit (Bos taurus) + …; PKA-R1A dissociation; scaled: DMSO 0%, 113 µM cGMP 100%; activation, % at 11.4 µM; 340,000 tested, 0.083% active;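 active means percent activation above the mean of all tested compounds plus 3 SD, cut at about 19% in these data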;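 further: higher means more PKAc released from R1A so a rise in polarization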
PKA-R2B act: activators of PKA-R2B holoenzyme, primary screen, biochemical, fluorescence polarization, Cy5-IP20, human; 340,000 tested, 0.079% active; activation, % at 11.4 µM; AID 504700, 2011; cAMP-dependent protein kinase catalytic subunit beta (Homo sapiens) + cAMP-dependent …; PKA-R2B holoenzyme dissociation; R2B truncated from residue 108, S112A mutant; 0% DMSO only, 100% 113 µM cGMP;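 active means activation above a cutoff set at the mean over all compounds plus 3 SD, cut at about 18% in these data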;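 further: higher means more holoenzyme dissociation and a rise in polarization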
CAL PDZ FP-2: untagged CAL PDZ binding inhibitors, primary screen, biochemical, fluorescence polarization, HTS; inhibition, % at 24.9 µM; purified CAL PDZ, TMR-peptide fluorescence polarization, 1 h; Golgi-associated PDZ and coiled-coil motif-containing protein (Homo sapiens), Q9HD26; 300,000 tested, 0.92% active;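 active means mean inhibition of at least 30% with at least half of replicates also reaching 30%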;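 further: 0% = DMSO neutral control and 100% = excess unlabeled competitor peptide PRC23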
Numbers without * were called inactive; x = no result given; + = active, no number. Most compounds without a hit are left out; they make up all but 2% or so of the library.

SMILES | dFosB activator | CAL PDZ FP-1 | NTR1 ag | PKA-R1A act | PKA-R2B act | CAL PDZ FP-2
Cc1ccc(NC(=O)c2cc(NC(=O)/C=C\C(=O)O)ccc2N2CCCCC2)cc1 | -2.6 | -3.4 | x | -27.4 | 5.8 | -3.2
CCN1CCN(c2nc(Nc3ccc(NC(C)=O)cc3)nc(Nc3ccc(NC(C)=O)cc3)n2)CC1 | 72.9* | 5.1 | 1.2 | 0.8 | -3.8 | 3.0
CN(CC(=O)Nc1ccc(Cl)c(C(F)(F)F)c1)C(=O)c1cc(=O)[nH]c2ccccc12 | -21.5 | -2.2 | 3.2 | -13.1 | 0.1 | -3.3
Cc1ccc(N2CCN(C(=S)Nc3ccccc3)CC2)cc1 | 1.7 | -0.3 | 0.6 | -9.0 | 5.4 | 85.6*
Cc1cc(C)cc(NC(=O)CCn2c(=S)[nH]c3ccccc3c2=O)c1 | 30.2* | -2.3 | 0.9 | -8.9 | -15.8 | 0.7
CCc1ccc(NC(=O)C(C)OC(=O)Cn2[nH]c(=O)c3ccccc3c2=O)cc1 (centres undefined) | x | x | x | -0.5 | -0.1 | x
Cc1cc(C2N=C(N)Nc3nc4ccccc4n32)c(C)n1-c1ccccc1Cl (centres undefined) | 75.6* | -3.8 | 12.4 | -6.3 | -4.9 | -3.0
OC1(c2ccc3ccccc3c2)CCN(Cc2ccccc2)C1 (centres undefined) | -5.9 | -1.1 | 4.2 | -1.8 | -1.2 | 38.2*
CC(=O)c1ccc(N2C(=NC(=O)C3CCCCC3)SC3CS(=O)(=O)CC32)cc1 (centres undefined) | -9.1 | -1.9 | 1.0 | -11.5 | -6.2 | -0.8
CCOc1nc2cnccc2n(CC(=O)Nc2ccc(C)c(C)c2)c1=O | -7.9 | -3.0 | -0.6 | 3.1 | 6.3 | -1.2
COc1ccc2[nH]c(=O)c(CN(C(C)=O)c3ccc(C)cc3C)cc2c1 | -4.4 | -0.4 | -0.3 | -13.2 | -3.9 | x
O=C(c1ccc(F)cc1F)N1CCN(S(=O)(=O)c2ccc3c(c2)OCCO3)CC1 | -16.9 | -1.0 | 1.6 | 12.3 | 0.9 | 30.7*
CCOC(=O)C1CCCN(S(=O)(=O)c2ccc(Cl)nc2)C1 (centres undefined) | 4.8 | 0.9 | -0.8 | 5.0 | 2.2 | 46.5*
CCOC(=O)C1=CN(Cc2ccco2)S(=O)(=O)N(C)C1c1ccc(F)c(Cl)c1 (centres undefined) | -13.9 | 1.0 | 1.9 | -1.6 | 0.2 | -2.9
O=C(CSc1ccc2nnc(-c3cccnc3)n2n1)Nc1ccccc1C(F)(F)F | -2.8 | -0.9 | 0.3 | 0.5 | 3.3 | -8.4
C/C(=N\N1C(=O)CSC1=S)c1ccc(Br)cc1 | 4.3 | -1.5 | 1.3 | -5.8 | 0.1 | 43.8*
CC(C)(C)S(=O)N1Cc2cc(CO)ccc2[C@@H]1CCO (some centres undefined) | -1.1 | -1.2 | x | -2.5 | -1.0 | -2.8
Cc1nccn1-c1ccc(C=O)cc1 | 4.0 | -0.2 | 1.5 | -5.7 | -8.6 | 120.5*
OC(c1ccccc1)C(NCCNCc1ccccc1)c1ccccc1 (centres undefined) | -2.0 | -0.4 | x | -6.5 | -0.8 | 164.9*
COc1ccccc1OCC(=O)N1CCN(C(=O)c2ccco2)CC1 | -2.9 | -0.3 | 1.3 | -2.8 | 2.3 | 4.9
CCN(CC)CCNc1ccc(C)c2sc3ccc(O)cc3c(=O)c12 | 41.0* | 5.1 | x | -1.0 | -2.6 | 5.0
COc1cc2c(cc1OC)C(c1ccc(Cl)cc1)=NCC2 | 0.2 | -1.9 | 0.3 | -11.8 | 2.0 | x
C/C(=N/NS(=O)(=O)c1cccc([N+](=O)[O-])c1)c1ccncc1 | 0.3 | -3.9 | -0.2 | -0.2 | -0.4 | -1.3
Cc1ccccc1-c1cc(C(=O)NCc2cccc(C(F)(F)F)c2)n(CC2CC(c3cccnc3)=NO2)n1 (centres undefined) | -6.1 | -1.5 | 5.5 | -3.5 | -0.8 | -7.2
COc1ccc(-n2nc(C(=O)NCC(=O)NCc3ccc(F)cc3)c3ccccc3c2=O)cc1OC | 125.8* | -4.2 | 13.5 | 15.6 | 5.0 | -1.5
SMILES | dFosB activator | CAL PDZ FP-1 | NTR1 ag | PKA-R1A act | PKA-R2B act | CAL PDZ FP-2
O=C(Nc1ccc(Cc2ccncc2)cc1)c1ccc([N+](=O)[O-])o1 | -6.4 | -20.6 | 23.5 | -7.0 | -0.6 | 0.0
COc1cccc(-c2ccnc3[nH]n(-c4ccccc4)c(=O)c23)c1 | 11.3 | -1.3 | 0.7 | 2.2 | -7.9 | 67.1*
COC(=O)C1CCN(C(=O)C2CCC(=O)N(CCCc3ccccc3)C2)CC1 (centres undefined) | 0.8 | -0.9 | 0.2 | 2.1 | 6.3 | 68.8*
CCCCNC(=S)N(C)/N=C/c1ccc(OCC(=O)Nc2c(C)cc(C)cc2C)c(OC)c1 | -0.4 | -2.3 | 0.9 | -17.7 | -1.6 | -1.1
Cc1nnc(SCC(=O)N2CCCC(C(=O)c3ccc(Cl)cc3)C2)o1 (centres undefined) | 2.2 | x | -0.6 | 4.1 | -14.0 | 38.5*
Cc1ccc(NC(=O)Cn2cc(S(=O)(=O)c3ccc(F)cc3)c(=O)c3cc(F)ccc32)cc1 | -7.9 | -0.5 | 10.8 | 6.5 | -10.9 | x
Cc1ccc2nc(-c3ccc(NC(=S)NCCC(C)C)cc3)sc2c1 | 0.6 | -1.7 | 2.9 | 6.0 | -12.5 | +
O=C(c1ccc([N+](=O)[O-])cc1)n1nc(-c2ccccc2)nc1NCc1ccc(F)cc1 | -7.6 | 0.5 | x | -4.2 | -1.8 | -1.4
COc1cc(/C=N/N=C(N)N)ccc1OCc1ccc(Cl)cc1 | 58.8* | -4.2 | 4.4 | 4.0 | -14.0 | 2.3
O=C(NCc1cccnc1)C1CCN(S(=O)(=O)c2cc(Cl)ccc2Cl)CC1 | -4.5 | -2.8 | -1.0 | -7.1 | -3.6 | -3.8
COc1cc(OC)cc(C(=O)NCC2CCCN(C(=O)c3oc(C)cc3C)C2)c1 (centres undefined) | -5.6 | -0.5 | 0.2 | -12.0 | -9.5 | 46.2*
C=CCNC(=O)C(=O)NCC1CCCN1CC (centres undefined) | 2.6 | -0.7 | 0.6 | 3.7 | -0.2 | -3.8
O=C(NC1CCCCC1)c1ccc([N+](=O)[O-])cc1 | -0.6 | 0.0 | x | -2.1 | 9.5 | 92.4*
C/C=C/c1ccc(OCCn2nnc3ccccc32)c(OC)c1 | -6.6 | -1.0 | 1.5 | 2.7 | 2.6 | -4.5
